From ChEMBL document CHEMBL1123741 (J Med Chem, 1987)
In brackets after ≈: the same amount, converted by molar mass.

Key:
Mus musculus [1] = assay: Compound was evaluated for its effect on HSV -2 induced mortality in mice measured as mean survival time (MST) at the dose of 50 mg/kg per day; assay type: functional
How it was run: (§1)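 Female Swiss mice, 16–18 g, anesthetized and inoculated intracerebrally with 10 LD50 of HSV 2 (G strain), then randomized into groups of 8–12. Dosing was ip, b.i.d. for 5 consecutive days, starting 1 h postinfection. Mortality was followed for 21 days. P values were from the two-tailed Fisher exact test for survivors and the Gehan-Wilcoxon test for mean survival time.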

Cavia porcellus [2] = species: Cavia porcellus; assay: Compound (5%) was evaluated for its effect on (no. of areas = 4) time to start healing in HSV-1 cutaneous infection of guinea pig; expressed as time to start healing; assay type: functional
Mus musculus [3] = assay: Compound was evaluated for its effect ofHSV -2 induced mortality in mice measured as survivors/total (%) at the dose of 12.5 mg/kg per day; 2/10; assay type: functional; how it was run: as §1
Mus musculus [4] = assay: Compound was evaluated for its effect ofHSV -2 induced mortality in mice measured as survivors/total (%) at the dose of 100 mg/kg per day; 5/10; assay type: functional; how it was run: as §1
Cavia porcellus [5] = species: Cavia porcellus; assay: Compound (5%) was evaluated for its effect on (no. of areas = 4) mean area under lesion score-day curve in HSV-1 cutaneous infection of guinea pig; expressed as mean area under lesion score-day curve; assay type: functional
Mus musculus [6] = assay: Compound was evaluated for its effect on HSV -2 induced mortality in mice measured as mean survival time (MST) at the dose of 12.5 mg/kg per day; assay type: functional; how it was run: as §1
Cavia porcellus [7] = species: Cavia porcellus; assay: Compound (5%) was evaluated for its effect on (no. of areas = 4)maximum score in HSV-1 cutaneous infection of guinea pig; expressed as maximum score; assay type: functional
Mus musculus [8] = assay: Compound was evaluated for its effect ofHSV -2 induced mortality in mice measured as survivors/total (%) at the dose of 25 mg/kg per day; 0/10; assay type: functional; how it was run: as §1
Vero [9] = assay: Compound was evaluated for antiviral activity against Herpes simplex virus (HSV) -2 (MS) in Vero cell cultures; assay type: functional; conditions: Chlorocebus sabaeus, read-out: ID50 (the source's name)
How it was run: (§2)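 Vero cell cultures were infected with HSV-1 strain BWˢ or HSV-2 strain MS. Antiviral activity was read by the dye-uptake method. The 50% inhibitory dose (ID50) was obtained by linear regression.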

Cavia porcellus [10] = species: Cavia porcellus; assay: Compound (5%) was evaluated for its effect on (no. of areas = 4)mean peak lesion score in HSV-1 cutaneous infection of guinea pig; expressed as mean peak lesion score; assay type: functional
Mus musculus [11] = assay: Compound was evaluated for its effect on HSV -2 induced mortality in mice measured as mean survival time (MST) at the dose of 200 mg/kg per day; assay type: functional; how it was run: as §1
Mus musculus [12] = assay: Compound was evaluated for its effect on HSV -2 induced mortality in mice measured as mean survival time (MST) at the dose of 100 mg/kg per day; assay type: functional; how it was run: as §1
Vero [13] = assay: Compound was evaluated for antiviral activity against Herpes simplex virus (HSV) -1 (BW) in Vero cell cultures; assay type: functional; conditions: Chlorocebus sabaeus, read-out: ID50 (the source's name); how it was run: as §2
Mus musculus [14] = assay: Compound was evaluated for its effect on HSV -2 induced mortality in mice measured as mean survival time (MST) at the dose of 25 mg/kg per day; assay type: functional; how it was run: as §1
Mus musculus [15] = assay: Compound was evaluated for its effect on HSV -2 induced mortality in mice measured as survivors/total (%) at the dose of 200 mg/kg per day; 6/12; assay type: functional; how it was run: as §1
Mus musculus [16] = assay: Compound was evaluated for its effect ofHSV -2 induced mortality in mice measured as survivors/total (%) at the dose of 50 mg/kg per day; 3/10; assay type: functional; how it was run: as §1
Cavia porcellus [17] = species: Cavia porcellus; assay: Compound (5%) was evaluated for its effect on (no. of areas = 3) time to start healing in HSV-1 cutaneous infection of guinea pig; expressed as time to start healing; assay type: functional
Cavia porcellus [18] = species: Cavia porcellus; assay: Compound (5%) was evaluated for its effect on (no. of areas = 3)maximum score in HSV-1 cutaneous infection of guinea pig; expressed as maximum score; assay type: functional
Human alphaherpesvirus 1 = assay: Compound (5%) was evaluated for its effect on (no. of areas = 3)mean peak lesion score in HSV-1 cutaneous infection of guinea pig; expressed as mean peak lesion score; assay type: functional
Cavia porcellus [19] = species: Cavia porcellus; assay: Compound (5%) was evaluated for its effect on (no. of areas = 3) mean area under lesion score-day curve in HSV-1 cutaneous infection of guinea pig; expressed as mean area under lesion score-day curve; assay type: functional
Mus musculus [20] = assay: Compound was evaluated for its effect of HSV -2 induced mortality in mice measured as survivors/total (%) at the dose of 100 mg/kg per day; 3/10; assay type: functional; how it was run: as §1
Mus musculus [21] = assay: Compound was evaluated for its effect of HSV -2 induced mortality in mice measured as survivors/total (%) at the dose of 50 mg/kg per day; 5/10; assay type: functional; how it was run: as §1
Mus musculus [22] = assay: Compound was evaluated for its effect of HSV -2 induced mortality in mice measured as survivors/total (%) at the dose of 25 mg/kg per day; 5/10; assay type: functional; how it was run: as §1
Mus musculus [23] = assay: Compound was evaluated for its effect of HSV -2 induced mortality in mice measured as survivors/total (%) at the dose of 200 mg/kg per day; 6/10; assay type: functional; how it was run: as §1
Cavia porcellus [24] = species: Cavia porcellus; assay: Compound (5%) was evaluated for its effect on (no. of areas =3) time to start healing in HSV-1 cutaneous infection of guinea pig; expressed as time to start healing; assay type: functional
Mus musculus [25] = assay: Compound was evaluated for its effect of HSV -2 induced mortality in mice measured as survivors/total (%) at the dose of 12.5 mg/kg per day; 2/10; assay type: functional; how it was run: as §1
Mus musculus [26] = assay: Compound was evaluated for its effect of HSV -2 induced mortality in mice measured as survivors/total (%) at the dose of 100 mg/kg per day; 3/8; assay type: functional; how it was run: as §1
Mus musculus [27] = assay: Compound was evaluated for its effect of HSV -2 induced mortality in mice measured as survivors/total (%) at the dose of 25 mg/kg per day; 3/9; assay type: functional; how it was run: as §1
Mus musculus [28] = assay: Compound was evaluated for its effect of HSV -2 induced mortality in mice measured as survivors/total (%) at the dose of 50 mg/kg per day; 4/10; assay type: functional; how it was run: as §1
[29] = substrate: O=c1[nH]c(=O)n([C@@H]2O[C@H](CO)[C@@H](O)[C@@H]2F)cc1I; conditions: Chlorocebus sabaeus; Vero
[30] = substrate: Cc1cn([C@@H]2O[C@H](CO)[C@@H](O)[C@@H]2F)c(=O)[nH]c1=O; conditions: Chlorocebus sabaeus; Vero
[31] = substrate: NC1=NC(=O)C2N=CN(COCCO)C2=N1; conditions: Chlorocebus sabaeus; Vero

CCc1cn([C@@H]2O[C@H](CO)[C@@H](O)[C@@H]2F)c(=O)[nH]c1=O
MST (Mus musculus [1]): 12 days
Activity (Cavia porcellus [2]): 6.5 days
Activity (Mus musculus [3]): 2%
Activity (Mus musculus [4]): 5%
Activity (Cavia porcellus [5]): 10
MST (Mus musculus [6]): 8 days
Activity (Cavia porcellus [7]): 3 days
Activity (Mus musculus [8]): 0%
IC50 (Vero [9]): 2.7 µg/mL (≈ 9.85 µM)
Activity (Cavia porcellus [10]): 1.5
MST (Mus musculus [11]): 19 days
MST (Mus musculus [12]): 18 days
IC50 (Vero [13]): 0.99 µg/mL (≈ 3.61 µM)
MST (Mus musculus [14]): 9 days
Activity (Mus musculus [15]): 6%
Activity (Mus musculus [16]): 3%

Cc1cn([C@@H]2O[C@H](CO)[C@@H](O)[C@@H]2F)c(=O)[nH]c1=O [5-METHYL-2'-FLUOROARAURACIL]
Activity (Cavia porcellus [17]): 5.33 days
Activity (Cavia porcellus [18]): 2.67 days
IC50 (Vero [9]): 0.13 µg/mL (≈ 0.5 µM)
IC50 (Vero [13]): 1.3 µg/mL (≈ 5 µM)
Activity (Human alphaherpesvirus 1): 0.75
Activity (Cavia porcellus [19]): 2.7

O=c1[nH]c(=O)n([C@@H]2O[C@H](CO)[C@@H](O)[C@@H]2F)cc1I [FIALURIDINE]
MST (Mus musculus [1]): 18 days
Activity (Mus musculus [20]): 3%
MST (Mus musculus [6]): 10 days
Activity (Mus musculus [21]): 5%
Activity (Cavia porcellus [18]): 3 days
IC50 (Vero [9]): 0.64 µg/mL (≈ 1.72 µM)
Activity (Mus musculus [22]): 5%
Activity (Cavia porcellus [10]): 1
MST (Mus musculus [11]): 21 days
MST (Mus musculus [12]): 13 days
IC50 (Vero [13]): 0.96 µg/mL (≈ 2.58 µM)
MST (Mus musculus [14]): 18 days
Activity (Cavia porcellus [19]): 9.6
Activity (Mus musculus [23]): 6%
Activity (Cavia porcellus [24]): 4.67 days
Activity (Mus musculus [25]): 2%

NC1=NC(=O)C2N=CN(COCCO)C2=N1 (stereo not given)
MST (Mus musculus [1]): 10 days
Activity (Cavia porcellus [2]): 6.25 days
Activity (Mus musculus [26]): 3%
Activity (Cavia porcellus [5]): 15.2
MST (Mus musculus [6]): 8 days
Activity (Cavia porcellus [7]): 4 days
IC50 (Vero [9]): 1.1 µg/mL (≈ 4.88 µM)
Activity (Cavia porcellus [10]): 2.5
MST (Mus musculus [12]): 13 days
IC50 (Vero [13]): 0.7 µg/mL (≈ 3.11 µM)
MST (Mus musculus [14]): 10 days
Activity (Mus musculus [27]): 3%
Activity (Mus musculus [28]): 4%
Activity (Mus musculus [25]): 2%

B1: Thymidine kinase, cytosolic (Homo sapiens), P04183 (protein)
chain: MSCINLPTVLPGSPSKTRGQIQVILGPMFSGKSTELMRRVRRFQIAQYKCLVIKYAKDTRYSSSFCTHDRNTMEALPACLLRDVAQEALGVAVIGIDEGQFFPDIVEFCEAMANAGKTVIVAALDGTFQRKPFGAILNLVPLAESVVKLTAVCMECFREAAYTKRLGTEKEVEVIGGADKYHSVCRLCYFKKASGQPAGPDNKENCPVPGKPGEAVAARKLFAPQQILQCSPAN
Ki [29]: 53 µM
Ki [30]: 60 µM
Ki [31]: > 4920 µM
